We go through one molecule from ChEMBL document CHEMBL4706622, “Comparative study between the anti-P. falciparum activity of triazolopyrimidine, pyrazolopyrimidine and quinoline derivatives and the identification of new PfDHODH inhibitors” (Eur J Med Chem, 2021).

Molecules are shown by their SMILES.

Broadly, the IC50 is the midpoint of a concentration-inhibition curve. By inhibition is commonly meant the drop in the measured response relative to a control, in per cent.

The subject of series [1] is HepG2. Briefly: Cytotoxicity against human HepG2 cells assessed as cell viability after 72 hrs by MTT assay. The series is classed as cell-based. Conditions: HepG2, 72 h. In general terms: Tetrazolium assays rely on reduction of a dye to a coloured formazan, in cell work by metabolically active cells.
Series [2] is described as follows: Selectivity index, ratio of IC50 for cytotoxicity against human HepG2 cells to IC50 for antimalarial activity against Plasmodium falciparum 3D7. The series is classed as toxicity, cell-based. The conditions noted are these: read-out: Ratio IC50.
The test system of series [3] is Plasmodium falciparum. Briefly: Antimalarial activity against CQ-sensitive Plasmodium falciparum 3D7 infected in erythrocytes by SYBR Green dye based fluorescence assay. The series is classed as functional, organism-based.
In series [4] the test system is Plasmodium falciparum. Nature of the series: Inhibition of Plasmodium falciparum DHODH (159- 569 aa) expressed in Escherichia coli BL21(DE3) cells assessed as 2,6-dichloroindophenol reduction at 50 uM by colorimetric method. In a few lines:
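First-stage PfDHODH screen at a single compound concentration of 50 µM, reported as % inhibition. Compounds giving ≥80% inhibition went on to IC50 determination. The PfDHODH final concentration in the inhibition assay was 50 nM.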

Series [5] is described as follows: Inhibition of Plasmodium falciparum DHODH (159- 569 aa) expressed in Escherichia coli BL21(DE3) cells assessed as 2,6-dichloroindophenol reduction by colorimetric method. In a few lines: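 Second-stage PfDHODH IC50 determination from concentration–response curves, run only on compounds giving ≥80% inhibition at 50 µM in the single-point screen. PfDHODH final concentration was 50 nM. IC50 was not assigned where substrate consumption could not be measured at some concentrations on the curve.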

In series [6] the target is Dihydroorotate dehydrogenase (quinone), mitochondrial (Homo sapiens) (UniProt Q02127). Briefly: Inhibition of human DHODH assessed as 2,6-dichloroindophenol reduction at 50 uM by colorimetric method. Summed up: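 First-stage HsDHODH screen at a single compound concentration of 50 µM, reported as % inhibition. It was run in parallel with the PfDHODH screen.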
Chain of Dihydroorotate dehydrogenase (quinone), mitochondrial (Homo sapiens) (Q02127 whole entry): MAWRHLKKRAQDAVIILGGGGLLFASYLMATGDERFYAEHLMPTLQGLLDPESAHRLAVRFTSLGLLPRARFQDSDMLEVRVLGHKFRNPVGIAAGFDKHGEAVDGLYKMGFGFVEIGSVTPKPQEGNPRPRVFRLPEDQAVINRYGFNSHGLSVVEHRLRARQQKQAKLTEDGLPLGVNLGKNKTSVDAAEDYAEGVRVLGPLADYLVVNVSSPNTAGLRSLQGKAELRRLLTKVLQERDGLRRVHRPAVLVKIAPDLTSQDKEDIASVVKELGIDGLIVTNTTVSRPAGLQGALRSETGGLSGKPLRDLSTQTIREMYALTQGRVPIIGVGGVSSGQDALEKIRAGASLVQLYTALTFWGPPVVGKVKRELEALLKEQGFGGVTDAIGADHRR

`Cc1cc(Nc2ccc(S(=O)(=O)Nc3ccccc3)cc2)n2nc(C)cc2n1`: the IC50 in series [1] was 27 µM; in series [3] it was 2800 nM; in series [5] it was more than 50 µM. For the same molecule, the selectivity ratio in series [2] turned out to be 9.6. Further, the figures for the inhibition in series [4] and in series [6] were 25% and 0%, respectively.
